Laboratory results reported in ChEMBL document CHEMBL1123420, “Synthesis and toxicity toward nigrostriatal dopamine neurons of 1-methyl-4-phenyl-1,2,3,6-tetrahydropyridine (MPTP) analogues” (1986).

tested on: Mus musculus; assay: Dopamine content in mice striata was evaluated after 1 day of administration of compound; type: functional
How it was run: (§1)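 Male Swiss mice (25–40 g) dosed ip, 0.072 mmol/kg on days 1 and 2, then 0.142 mmol/kg on days 3–12. Drugs were given as 0.14 M solutions in normal saline and stored at 5 °C; saline-injected controls. Mice killed 1 day after the last injection. Striata weighed, homogenized, Sephadex-separated, then DA, DOPAC and HVA measured by HPLC-EC in μg/g tissue as mean ± error.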

Structure (SMILES)	Content
CC1=C(c2ccccc2)CC(C)N(C)C1.O=C(O)/C=C/C(=O)O (stereo not drawn)	15.22 ug (g of tissue)-1
CN1CC=C(c2ccccc2)CC1.Cl	3.16 ug (g of tissue)-1
CC1=C(c2ccccc2)CCN(C)C1.Cl	13.68 ug (g of tissue)-1
CN1CC=C(c2ccccc2)C(C)(C)C1.Cl	17.28 ug (g of tissue)-1
CC1CN(C)C(C)C=C1c1ccccc1.Cl (stereo not drawn)	14.42 ug (g of tissue)-1
CN(C)C/C=C/c1ccccc1.Cl	13.6 ug (g of tissue)-1
CC1CN(C)CC=C1c1ccccc1.Cl (stereo not drawn)	13.21 ug (g of tissue)-1

tested on: Mus musculus; assay: HVA content in mice striata was evaluated after 1 day of administration of compound; type: functional; how it was run: as §1

Structure (SMILES)	Content
CC1=C(c2ccccc2)CC(C)N(C)C1.O=C(O)/C=C/C(=O)O (stereo not drawn)	1.27 ug (g of tissue)-1
CN1CC=C(c2ccccc2)CC1.Cl	0.61 ug (g of tissue)-1
CC1=C(c2ccccc2)CCN(C)C1.Cl	1.26 ug (g of tissue)-1
CN1CC=C(c2ccccc2)C(C)(C)C1.Cl	1.39 ug (g of tissue)-1
CC1CN(C)C(C)C=C1c1ccccc1.Cl (stereo not drawn)	1.39 ug (g of tissue)-1
CN(C)C/C=C/c1ccccc1.Cl	1.11 ug (g of tissue)-1
CC1CN(C)CC=C1c1ccccc1.Cl (stereo not drawn)	1.14 ug (g of tissue)-1

tested on: Mus musculus; assay: DOPAC content in mice striata was evaluated after 1 day of administration of compound; type: functional; how it was run: as §1

Structure (SMILES)	Content
CC1=C(c2ccccc2)CC(C)N(C)C1.O=C(O)/C=C/C(=O)O (stereo not drawn)	1.18 ug (g of tissue)-1
CN1CC=C(c2ccccc2)CC1.Cl	0.31 ug (g of tissue)-1
CC1=C(c2ccccc2)CCN(C)C1.Cl	1.22 ug (g of tissue)-1
CN1CC=C(c2ccccc2)C(C)(C)C1.Cl	1.31 ug (g of tissue)-1
CC1CN(C)C(C)C=C1c1ccccc1.Cl (stereo not drawn)	1.36 ug (g of tissue)-1
CN(C)C/C=C/c1ccccc1.Cl	1.37 ug (g of tissue)-1
CC1CN(C)CC=C1c1ccccc1.Cl (stereo not drawn)	1.11 ug (g of tissue)-1

tested on: Mus musculus; assay: Dopamine content in mice striata was evaluated after 9 days of administration of compound; type: functional
How it was run: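 Ip regimen in male Swiss mice (25–40 g): 0.072 mmol/kg on days 1–2, then 0.142 mmol/kg on days 3–12, from 0.14 M saline solutions; saline controls; n=5 per group. Animals killed 9 days after the final injection. Striatal DA measured by HPLC-EC after homogenization and Sephadex cleanup, reported in μg/g tissue.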

Structure (SMILES)	Content
CC1=C(c2ccccc2)CC(C)N(C)C1.O=C(O)/C=C/C(=O)O (stereo not drawn)	14.49 ug (g of tissue)-1
CN1CC=C(c2ccccc2)CC1.Cl	4.34 ug (g of tissue)-1
CC1=C(c2ccccc2)CCN(C)C1.Cl	13.85 ug (g of tissue)-1
CN1CC=C(c2ccccc2)C(C)(C)C1.Cl	17.28 ug (g of tissue)-1
CC1CN(C)C(C)C=C1c1ccccc1.Cl (stereo not drawn)	14.65 ug (g of tissue)-1
CN(C)C/C=C/c1ccccc1.Cl	14.56 ug (g of tissue)-1
CC1CN(C)CC=C1c1ccccc1.Cl (stereo not drawn)	13.35 ug (g of tissue)-1
